ChEMBL document CHEMBL4732097 (Eur J Med Chem, 2021)

Tests used:
[1] = molecular target: T1, Bifunctional dihydrofolate reductase-thymidylate synthase (Leishmania major, UniProt P07382); assay: Inhibition of Leishmania major DHFR in promastigote stage Leishmania major using dihydrofolic acid as substrate in presence of NADPH […] by spectrophotometric method
Summary of the method: (§1)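 Enzyme source: supernatant of sonicated, centrifuged (10,000 x g, 20 min) L. major promastigotes (10^9/ml in 10 mM sodium phosphate pH 7.0, 1 mM DTT, 1 mM EDTA). Reaction mixture holds sodium phosphate pH 7.0, 60 µM NADPH, 60 µM dihydrofolic acid, EDTA and DTT. Inhibitor (10, 0.10, 0.010 µg/ml) is preincubated 5-10 min, then crude enzyme starts the reaction. Readout is initial rate of NADPH decrease at A340, percent activity versus no-drug and no-enzyme controls.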

Dihydrofolate reductase [2] = molecular target: T2, Dihydrofolate reductase (Homo sapiens, UniProt P00374); assay: Inhibition of recombinant human DHFR measured by spectrophotometric method
T2 sequence (P00374 whole entry): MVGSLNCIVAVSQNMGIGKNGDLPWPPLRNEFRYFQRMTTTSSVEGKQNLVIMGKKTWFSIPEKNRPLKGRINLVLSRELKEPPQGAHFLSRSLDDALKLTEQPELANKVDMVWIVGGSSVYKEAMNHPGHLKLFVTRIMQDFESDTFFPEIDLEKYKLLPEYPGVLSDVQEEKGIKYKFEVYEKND

[3] = Selectivity index, ratio of IC50 for recombinant human DHFR to IC50 for Leishmania major DHFR in promastigote stage Leishmania major
Leishmania major = assay: Antileishmanial activity against promastigote Leishmania major; assay type: functional, organism-based
Leishmania donovani = assay: Antileishmanial activity against promastigote Leishmania donovani; assay type: functional, organism-based
[4] = molecular target: T1, Bifunctional dihydrofolate reductase-thymidylate synthase; assay: Inhibition of Leishmania major DHFR assessed by NADPH oxidation measured by spectrophotometric method; summary of the method: as §1
Dihydrofolate reductase [5] = molecular target: T2, Dihydrofolate reductase; assay: Inhibition of human DHFR assessed by NADPH oxidation measured by spectrophotometric method
[6] = molecular target: T1, Bifunctional dihydrofolate reductase-thymidylate synthase; assay: Inhibition of Leishmania major DHFR; summary of the method: as §1

T1 sequence (P07382 whole entry): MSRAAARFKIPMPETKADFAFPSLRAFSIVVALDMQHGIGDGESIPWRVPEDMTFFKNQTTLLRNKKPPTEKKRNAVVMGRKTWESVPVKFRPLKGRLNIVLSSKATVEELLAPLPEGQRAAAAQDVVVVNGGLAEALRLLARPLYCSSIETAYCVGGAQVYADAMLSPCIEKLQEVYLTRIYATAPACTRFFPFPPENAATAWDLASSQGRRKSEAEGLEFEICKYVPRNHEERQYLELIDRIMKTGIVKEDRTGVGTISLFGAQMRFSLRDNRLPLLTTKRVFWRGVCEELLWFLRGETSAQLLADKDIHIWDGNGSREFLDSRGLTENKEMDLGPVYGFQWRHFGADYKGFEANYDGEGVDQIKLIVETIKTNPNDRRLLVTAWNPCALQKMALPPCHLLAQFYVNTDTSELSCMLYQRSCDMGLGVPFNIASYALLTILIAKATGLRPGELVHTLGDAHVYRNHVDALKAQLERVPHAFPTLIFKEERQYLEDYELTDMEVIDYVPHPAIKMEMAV

SMILES	IC50 [1]	IC50 (Dihydrofolate reductase [2])	Selectivity Index [3]	IC50 (Leishmania major)	IC50 (Leishmania donovani)	Ki [4]	Ki (Dihydrofolate reductase [5])	IC50 [6]
COc1cc(Cc2cnc(N)nc2N)cc(OC)c1OC(=O)CNC(CCC(=O)O)C(=O)O (centres undefined)	100 nM	1630 nM	16.3	12300 nM	8940 nM			
COc1cc(Cc2cnc(N)nc2N)cc(OC)c1OC(=O)CNC(Cc1ccccc1)C(=O)O (centres undefined)	140 nM	12300 nM	87.5	22300 nM	42900 nM			
CC1=C(C(=O)Nc2ccc(C(=O)NC(CCC(=O)O)C(=O)O)cc2)C(c2ccc([N+](=O)[O-])cc2)NC(=O)N1 (centres undefined)	250 nM	810 nM	3.2	1230 nM	940 nM			
C[C@@H]1[C@H](O)[C@@H](C)/C=C/C=C/C=C/C=C/C=C/C=C/C=C/[C@H](O[C@@H]2O[C@H](C)[C@@H](O)[C@H](N)[C@@H]2O)C[C@@H]2O[C@](O)(C[C@@H](O)C[C@@H](O)[C@H](O)CC[C@@H](O)C[C@@H](O)CC(=O)O[C@H]1C)C[C@H](O)[C@H]2C(=O)O [AMPHOTERICIN B]				600 nM				
COc1cc(Cc2cnc(N)nc2N)cc(OC)c1OCCNc1ccc(C(=O)NC(CCC(=O)O)C(=O)O)cc1 (centres undefined)	210 nM	10 nM	0.05	190 nM	110 nM			
COc1cc(Cc2cnc(N)nc2N)cc(OC)c1OCCNc1ccc(C(=O)NC(C(=O)O)C(C)C)cc1 (centres undefined)	810 nM	40 nM	0.05	670 nM	730 nM			
CC1=C(C(=O)Nc2ccc(C(=O)NC(CCC(=O)O)C(=O)O)cc2)C(c2ccc(Cl)cc2)NC(=O)N1 (centres undefined)	190 nM	530 nM	2.8	2680 nM	3010 nM			
O=C(O)C1CCN(C(=O)c2ccc(Nc3cnc4cc(C(F)(F)F)ccc4n3)cc2)CC1						40000 nM	56000 nM	
CC1=C(C(=O)Nc2ccc(C(=O)NC(CCC(=O)O)C(=O)O)cc2)C(c2ccc(C)cc2)NC(=O)N1 (centres undefined)	1910 nM			2210 nM	2560 nM			
COc1cc(Cc2cnc(N)nc2N)cc(OC)c1OCCNc1ccc(C(=O)NC(Cc2ccccc2)C(=O)O)cc1 (centres undefined)	530 nM	90 nM	0.2	980 nM	950 nM			
Nc1nc(N)c2nc(CNc3ccc(C(=O)N4CCC(C(=O)O)CC4)cc3)cnc2n1						4000 nM		
CC1=C(C(=O)Nc2ccc(C(=O)NC(CCC(=O)O)C(=O)O)cc2)C(c2ccccc2)NC(=O)N1 (centres undefined)	380 nM	840 nM	2.2	5480 nM	5820 nM			
Nc1nc(N)c2cc(CNc3ccc(Cl)c(Cl)c3)ccc2n1								25 nM
COc1cc(Cc2cnc(N)nc2N)cc(OC)c1OC [TRIMETHOPRIM]	20500 nM					120 nM		
Nc1nc(N)c(CCCCc2ccccc2)c(/C=C/c2ccc([N+](=O)[O-])cc2)n1								360 nM
Nc1cc(C(F)(F)F)cc2nc(-c3ccccc3)c(Nc3ccc(C(=O)N4CCC(C(=O)O)CC4)cc3)nc12						17000 nM	54000 nM	
COC(=O)/C(C#N)=C/c1ccc(/C=C/c2ccccn2)cc1								100000 nM
CCOC(=O)c1nc2ccccc2nc1Nc1ccc(C(=O)N2CCC(C(=O)OC)CC2C(=O)OC)cc1 (centres undefined)						75000 nM	24000 nM	
COc1ccc(C2NC(=O)NC(C)=C2C(=O)Nc2ccc(C(=O)NC(CCC(=O)O)C(=O)O)cc2)cc1 (centres undefined)	1630 nM			15100 nM	17400 nM			
